Measurements published in ChEMBL document CHEMBL1140839, “Carbamate-appended N-alkylsulfonamides as inhibitors of gamma-secretase” (Bioorg Med Chem Lett, 2008).
Calls of active or inactive are those of the source. The rule behind the calls is not given here.

What was measured:
Gamma-secretase = test: Inhibition of gamma secretase in human H4 cells assessed as reduction in amyloid beta40 level by ELISA; type: cell-based
Outline: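 Cells were plated and allowed to attach, then the medium was replaced with Ultraculture containing compound at 1% final DMSO. After overnight incubation, Aβ40 in the conditioned medium was measured by sandwich ELISA (C-terminal Aβ40-specific capture antibody, HRP-labelled N-terminal Aβ antibody for detection). IC50 values are means of two experiments, each with 12 concentrations; intra-assay variance was <10%.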

[1] = Drug level in Tg2576 mouse brain at 200 umol/kg, po after 3 hrs; type: ADME, organism-based; details: read-out: Drug uptake
Outline: (§1)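 Tg2576 (βAPP-Swedish) transgenic mice received one oral dose of 200 μmol/kg. Plasma and brain drug concentrations (nM) were measured 3 h after dosing and reported as mean ± error.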

Mus musculus = test: Reduction in amyloid beta level in Tg2576 mouse brain at 200 umol/kg, po after 3 hrs; type: functional; parameters: scale not given: the % may be the effect or the level left
Outline: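 Tg2576 (βAPP-Swedish) transgenic mice received one oral dose of 200 μmol/kg. Brain Aβ was measured 3 h later and expressed as % reduction.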

[2] = Drug level in Tg2576 mouse plasma at 200 umol/kg, po after 3 hrs; type: ADME, organism-based; details: read-out: Drug uptake; outline: as §1

Row | SMILES | IC50 (Gamma-secretase) [nM] | other results
1 | C[C@H](CCOC(=O)NCCn1ccnc1)N(c1cc(Cl)ccc1CO)S(=O)(=O)c1ccc(Cl)cc1 | 4 | –
2 | CCNC(=O)OC[C@@H](C)N(c1cc(Cl)ccc1CO)S(=O)(=O)c1ccc(Cl)cc1 | 10 | –
3 | CC(C)N(CCCn1ccnc1)C(=O)OC[C@@H](C)N(c1cc(Cl)ccc1CO)S(=O)(=O)c1ccc(Cl)cc1 | 19 | –
4 | CCN(CCCn1ccnc1)C(=O)OC[C@@H](C)N(c1cc(Cl)ccc1Cl)S(=O)(=O)c1ccc(Cl)cc1 | 0.27 | concentration at 3 h [1]: 41.2 µM; Activity (Mus musculus): 50%; concentration at 3 h [2]: 98.9 µM
5 | C[C@H](COC(=O)NCCCn1ccnc1)N(c1cc(Cl)ccc1F)S(=O)(=O)c1ccc(Cl)cc1 | 0.66 | –
6 | C[C@H](CCCn1cnnn1)N(c1cc(Cl)ccc1CO)S(=O)(=O)c1ccc(Cl)cc1 | – | Activity (Mus musculus): 41%
7 | CC(C)NC(=O)OC[C@@H](C)N(c1cc(Cl)ccc1CO)S(=O)(=O)c1ccc(Cl)cc1 | 12 | –
8 | CCCNC(=O)OC[C@@H](C)N(c1cc(Cl)ccc1CO)S(=O)(=O)c1ccc(Cl)cc1 | 10 | –
9 | CCN(CCCn1ccnc1)C(=O)OC[C@@H](C)N(c1cc(Cl)ccc1CO)S(=O)(=O)c1ccc(Cl)cc1 | 0.06 | concentration at 3 h [1]: 0.227 µM; Activity (Mus musculus): 15%; concentration at 3 h [2]: 0.73 µM
10 | C[C@H](COC(=O)NCCn1ccnc1)N(c1cc(Cl)ccc1CO)S(=O)(=O)c1ccc(Cl)cc1 | 0.93 | –
11 | CCN(CC)C(=O)OC[C@@H](C)N(c1cc(Cl)ccc1CO)S(=O)(=O)c1ccc(Cl)cc1 | 18 | –
12 | C[C@H](COC(=O)N(C)CCCn1ccnc1)N(c1cc(Cl)ccc1Cl)S(=O)(=O)c1ccc(Cl)cc1 | 0.48 | –
13 | C[C@H](COC(=O)NCCCn1ccnc1)N(c1cc(Cl)ccc1CO)S(=O)(=O)c1ccc(Cl)cc1 | 2.3 | –
14 | C[C@H](COC(=O)NCCCn1ccnc1)N(c1cc(F)ccc1F)S(=O)(=O)c1ccc(Cl)cc1 | 1.2 | –
15 | C[C@H](COC(=O)NC(C)(C)C)N(c1cc(Cl)ccc1CO)S(=O)(=O)c1ccc(Cl)cc1 | 12 | –
16 | C[C@H](COC(=O)NC1CCCCC1)N(c1cc(Cl)ccc1CO)S(=O)(=O)c1ccc(Cl)cc1 | 5.6 | –
17 | CCC(C)NC(=O)OC[C@@H](C)N(c1cc(Cl)ccc1CO)S(=O)(=O)c1ccc(Cl)cc1 (stereo partly drawn) | 15 | –
18 | C[C@H](CCOC(=O)NCCCn1ccnc1)N(c1cc(Cl)ccc1CO)S(=O)(=O)c1ccc(Cl)cc1 | 7.7 | –
19 | C[C@H](COC(=O)N(CCCn1ccnc1)CC1CC1)N(c1cc(Cl)ccc1CO)S(=O)(=O)c1ccc(Cl)cc1 | 0.06 | concentration at 3 h [1]: 0.859 µM; Activity (Mus musculus): inactive; concentration at 3 h [2]: 6.83 µM
20 | C[C@H](COC(=O)NCCCn1ncnn1)N(c1cc(Cl)ccc1CO)S(=O)(=O)c1ccc(Cl)cc1 | 2.1 | –
21 | CNC(=O)OC[C@@H](C)N(c1cc(Cl)ccc1CO)S(=O)(=O)c1ccc(Cl)cc1 | 15 | –
22 | C[C@H](CCCN(C)S(C)(=O)=O)N(c1cc(Cl)ccc1CO)S(=O)(=O)c1ccc(Cl)cc1 | – | Activity (Mus musculus): 27%
23 | C[C@H](COC(=O)NCCCn1ccnc1)N(c1cc(Cl)ccc1Cl)S(=O)(=O)c1ccc(Cl)cc1 | 0.41 | –
24 | C[C@H](COC(=O)N1CCCC1)N(c1cc(Cl)ccc1CO)S(=O)(=O)c1ccc(Cl)cc1 | 1.8 | –
